Results on one compound are retold here after article PMC8941156 (Heliyon, 2022).

A short description of data set [1]: Stability of rubraxanthone in mice plasma. Conditions: for freeze–thaw stability, % diff: mice plasma, three freeze–thaw rounds. It is filed as in vitro ADME. The essentials:
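Blank mouse plasma was spiked at medium and high QC levels, extracted by acetonitrile precipitation with α-mangostin internal standard, and quantified by UHPLC-DAD at 243 nm. For freeze–thaw, four replicate samples per level went through three cycles. Post-preparative and plasma stability came from eight replicates per level. Results are given as % difference.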

Data set [2] is described as follows: Single dose oral pharmacokinetic study of rubraxanthone in mice. In kind it is in vivo. Particulars: mouse, plasma, 700 mg/kg. The method in brief:
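Mice (7–8 weeks, 20 ± 5 g) were given a fresh suspension in virgin coconut oil orally. Under isoflurane, mandibular-vein blood was taken from six mice per time point over 0–24 h into lithium heparin, and plasma was stored at −80 °C. Plasma was extracted by acetonitrile precipitation with α-mangostin internal standard and read by UHPLC-DAD (0.128–5 µg/mL calibration). Non-compartmental analysis used trapezoidal AUC and Ke from log-linear regression of the last four points (3–5.5 h), reported as mean ± SD.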

The CL/F is the apparent clearance, not corrected for the fraction that reaches the circulation. One may read the Tmax as the time at which the peak concentration occurs. As usually defined, the half-life is the time in which the quantity being followed falls by half. Higher therefore signals slow decline.

For `COc1c(O)cc2oc3cc(O)cc(O)c3c(=O)c2c1C/C=C(\C)CCC=C(C)C` [rubraxanthone, 1,3,6,trihydroxy-8-geranyl-7-methoxy xanthone], in data set [1] (HC sample (3.750 μg/mL)), the “freeze–thaw stability, % diff” value was 5.9%. In addition, in data set [1] (MC sample (2.067 μg/mL)), the “freeze–thaw stability, % diff” value came out at 0.49%. Moreover, in data set [1] (plasma kept at ambient temperature for 24 h before or after extraction vs plasma kept at -20 °C, MC and HC samples), the “post-preparative and plasma stability” value is “stable”. In addition, in data set [2], the CL/F was 18.7 mL/min/kg, the Tmax stood at 1.5 ± 0.99 h, the half-life was 6.72 ± 1.29 h and the k el is 2.78e-05 s⁻¹.
